Screening results: PubChem BioAssay, Johns Hopkins Ion Channel Center
KCNK9 inh: inhibitors of human KCNK9 two-pore domain potassium channel | Q9NPC2 | HEK293 KCNK9, FluxOR thallium flux fluorescence; active compounds read low | B-score at 10 µM | hit rate 1.2% among 310,000 | AID 488922;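 active means ratio B-score over 3 SD below the library mean, with starting fluorescence within 5 SD of its mean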;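 further: negative B-score means less thallium flux so channel inhibition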
KCNQ1 block: inhibitors of human KCNQ1 potassium channel | P51787 | CHO-K1 KCNQ1, FluxOR thallium flux fluorescence; active compounds read high | B-score at 10 µM | hit rate 1.3% among 310,000;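 active means compounds whose thallium flux B-score, printed positive for inhibition, exceeds three library SD while starting fluorescence stays within three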;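 further: channel opened by potassium depolarization with thallium stimulus after 20 min compound exposure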
Kir21 block: inhibitors of mouse Kir2.1 inward-rectifier potassium channel | P35561 | HEK293-Kir2.1, FluxOR thallium flux fluorescence; active compounds read low | B-score at 10 µM | hit rate 0.85% among 310,000;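 active means fluorescence ratio B-score at or below minus 3 SD of library scores, with starting-brightness B-score within 2 SD, cut at about -4.2 in these data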;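 further: channel flux triggered by added potassium and thallium sulfate stimulus; B-score of peak minus minimum fluorescence over baseline after thallium stimulus; more negative B-score means stronger Kir2.1 block with less thallium influx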
Target sequence (P35561 whole entry, looked up): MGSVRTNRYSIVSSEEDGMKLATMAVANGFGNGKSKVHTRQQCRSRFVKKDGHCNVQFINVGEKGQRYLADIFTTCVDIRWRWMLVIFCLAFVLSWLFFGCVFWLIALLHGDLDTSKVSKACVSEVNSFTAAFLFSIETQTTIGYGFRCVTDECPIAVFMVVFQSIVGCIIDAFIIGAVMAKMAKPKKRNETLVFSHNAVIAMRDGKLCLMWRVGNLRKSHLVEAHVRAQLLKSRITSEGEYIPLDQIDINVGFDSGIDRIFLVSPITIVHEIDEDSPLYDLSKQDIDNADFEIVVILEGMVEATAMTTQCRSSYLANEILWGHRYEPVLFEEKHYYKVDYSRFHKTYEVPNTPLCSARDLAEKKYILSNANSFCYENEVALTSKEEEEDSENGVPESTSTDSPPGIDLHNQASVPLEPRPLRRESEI
hERG rescue: shields human hERG channel from block by proarrhythmic agents | activation (rescue from dofetilide block), less the hit threshold, % at 10 µM | Q12809 | CHO-hERG, FluxOR thallium flux, dofetilide IC70 present | hit rate 0.51% among 310,000;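 active means activation above the mean of controls blocked by dofetilide plus 5 SD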;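 further: thallium influx through hERG after potassium depolarization seen as dye fluorescence rise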
KCNK3 block: human KCNK3 channel inhibition, primary screen; O14649; CHO-KCNK3 thallium flux, FluxOR fluorescence; active compounds read low; B-score at 10 µM; hit rate 0.84% among 340,000; AID 602410;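 active means B-score under library mean minus 4 SD, starting fluorescence ratio at most library mean plus 5 SD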;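 further: more negative B-score means stronger inhibition of thallium flux through KCNK3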
KCNQ1 act: human KCNQ1 channel potentiation or activation. CHO-K1 KCNQ1, thallium flux FluxOR fluorescence; active compounds read high. hit rate 0.35% among 310,000. P51787. B-score at 10 µM. AID 2648;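 active means fluorescence ratio B-score, a plate-corrected score, at least three library SD, with initial intensity B-score within 5 SD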
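Assay system: CHO-K1 cells stably expressing KCNQ1. Medium: assay buffer for compound exposure, DMSO matched across wells. Timing: 37 °C overnight plating, 90-min dark dye load, 20-min compound pretreatment. Signal: kinetic FluxOR fluorescence, 10 s baseline plus 110 s post-stimulus.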
* marks the source's active call; other numbers are inactive results; i = inactive; nt = no result shown. Compounds with a hit are over-represented: about 3.7% of the library has one in this group of screens.

SMILES | KCNK9 inh | KCNQ1 block | Kir21 block | hERG rescue | KCNK3 block | KCNQ1 act
O=C(NC(=S)Nc1cc([N+](=O)[O-])ccc1O)c1ccc2c(c1)OCO2 | i | 6* | 1.27 | -11.6 | i | i
O=c1c(-c2cccc3ccccc23)[n+]([O-])c2ccccc2n1O | i | i | -0.38 | 9.5* | i | i
CN(CC(=O)Nc1ccccc1Cl)CC(=O)Nc1c(F)cccc1F | i | i | -0.02 | 5.2* | i | i
Oc1c(Br)cc(Br)cc1C=Nc1cccnc1 | i | i | -0.86 | -18.0 | i | 15*
Cc1sc2ncnc(N3CCC(C(=O)Nc4ccc(Cl)c(Cl)c4)CC3)c2c1C | nt | nt | nt | nt | -10.2* | nt
O=[N+]([O-])c1cc([N+](=O)[O-])c2cc(-c3cccnc3)[nH]c2c1 | i | i | 0.11 | -3.5 | i | i
Cc1ccc(OCCCCN2CCc3ccccc3C2)c(C)c1 | i | i | -0.31 | -11.4 | i | i
CCc1ccc(NC(=O)C2=CC(c3ccc(OC)cc3)=NS(=O)(=O)N2C)cc1 | -7.62* | i | -0.37 | -11.2 | i | i
O=C(NC(=S)Nc1ccccc1N1CCCC1)c1ccc(-c2cccc([N+](=O)[O-])c2)o1 | i | i | 0.47 | -1.2 | i | 8*
Cc1cc(N2CCN(c3ccccc3Cl)CC2)n2cc(-c3ccccc3)nc2n1 | -12.3* | i | 1.95 | -18.3 | i | i
COc1ccc(-c2noc(CN3CCCCC3)n2)cc1OC | i | i | 2.34 | -13.8 | i | i
COc1ccc(NC(=O)C(c2ccc(OC)cc2)N(Cc2ccco2)C(=O)CC2NC(=O)NC2=O)cc1 (stereo not drawn) | i | i | 0.04 | -0.7 | i | i
CCOC(=O)N1CCN(S(=O)(=O)c2ccc3c4c(cccc24)C(=O)N3)CC1 | i | i | 0.47 | -9.0 | i | i
O=C(Cn1c(NCCO)nc2ccccc21)N1CCN(Cc2ccccc2)CC1 | i | i | 0.67 | -4.6 | i | i
COc1ccc(C2NC(=O)NC(C)=C2C(=O)OC2CCC(C)CC2)cc1 (stereo not drawn) | i | i | -0.33 | -6.7 | i | i
CC(C)(C)c1csc(N/N=C/c2cccnc2)n1 | i | i | -0.71 | -19.8 | i | i
CC(CCC(=O)O)C1CC[C@@]2(C)C3C(=O)CC4C(C)(C)C(O)CC[C@]4(C)C3C(=O)C[C@]12C (stereo partly drawn) | i | i | 0.84 | -7.4 | i | i
O=C(CCSc1nnc(-c2ccccc2)o1)N1CCOCC1 | i | i | 0.75 | -2.9 | i | i
COc1ccc(/C=C2\SC(=O)NC2=S)cc1OC | i | i | -1.07 | 5.7* | i | 12*
O=C(CSc1ncccn1)NCc1cccc(Cl)c1 | i | i | -0.22 | 6.3* | i | i
CSc1ccc(C2NN=C(c3ccccc3)S2)cc1 (stereo not drawn) | i | i | -0.19 | 15.3* | i | i
Nn1c(SCC(=O)Nc2ccc(F)cc2)nnc1C1CCCCC1 | i | i | 0.07 | 4.9* | i | i
C/C(CC(=O)Nc1ccc2c(c1)OCCO2)=N\NC(=O)COc1ccc(Cl)c(C)c1 | i | i | 0.09 | -11.7 | i | i
Cc1cccc(-c2cc3nc(-c4ccccc4)cc(=O)n3[nH]2)c1 | i | i | -1.97 | -3.3 | i | i
OC(CNCc1ccc(Cl)cc1)(c1ccccc1)c1ccc(F)cc1 (stereo not drawn) | -7.58* | i | -3.87 | -18.4 | i | i
SMILES | KCNK9 inh | KCNQ1 block | Kir21 block | hERG rescue | KCNK3 block | KCNQ1 act
CC1(NC(=O)c2cc(Cl)nc3ccccc23)CCS(=O)(=O)C1 (stereo not drawn) | nt | nt | nt | nt | i | nt
Cc1c(CNCCC2=CCCCC2)c(C(=O)O)c(C)n1Cc1ccccc1 | i | i | 1.7 | 6.6* | i | i
Cc1ccc(C(C)C)c(OCC(O)CN(C)Cc2ccccc2)c1 (stereo not drawn) | i | i | -9.73* | -13.1 | i | i
COc1ccc2nc(NN=C(C)c3ccccn3)cc(C)c2c1 | nt | nt | nt | nt | i | nt
Cc1c(C(=O)NCCn2ccc3ccccc32)cccc1[N+](=O)[O-] | i | i | -1.78 | -7.4 | i | i
CC(OC(=O)c1ccc(F)cc1)C(=O)Nc1nc(-c2cccc([N+](=O)[O-])c2)cs1 (stereo not drawn) | -7.42* | i | -1.17 | -5.4 | i | i
O=C(CCSc1nnc(-c2ccco2)o1)N1CCOCC1 | i | i | -0.37 | 5.7* | i | i
CC(C)[N+]1(C)[C@@H]2CC[C@H]1CC(OC(=O)C(CO)c1ccccc1)C2 (stereo partly drawn) | i | i | -0.11 | nt | i | 22*
Cc1ccc(C)c(Cc2c(C)nc3c(C(=O)NCc4ccc5c(c4)OCO5)cnn3c2C)c1 | -7.79* | i | 0.27 | -9.8 | nt | i
CCCCN1C(=O)/C(=C/C=C2\SCCN2C)SC1=S | i | i | -1.24 | -16.2 | i | i
Cc1sc(NC(=O)c2ccco2)c(C(c2cccnc2)N2CCN(c3ccc(F)cc3)CC2)c1C (stereo not drawn) | -6.63* | 8* | -0.43 | -12.2 | -12.5* | i
CC(=O)c1sc(NC(=O)c2cnc(Cl)c(Cl)c2)nc1C | i | 9* | 0.05 | -2.5 | i | i
CN(C)c1ccc(N=Cc2nc(-c3ccccc3)oc2OC(=O)c2cccc(Br)c2)cc1 | -6.59* | i | -1.57 | -7.2 | i | i
COCCn1c(Cc2ccccc2)nnc1SCC(=O)NC1CC1 | i | i | 0.09 | -6.5 | i | i
CCOC(=O)N1CCN(C(=O)CCN2C(=O)/C(=C\c3ccccc3OC)SC2=S)CC1 | i | i | -0.06 | -10.3 | i | i
O=C(COc1ncnc2sccc12)Nc1cccc(S(=O)(=O)N2CCOCC2)c1 | nt | nt | nt | nt | i | nt
COc1cccc(C=NN2CCCCCC2)c1OC | nt | nt | nt | nt | i | nt
CCOC(=O)c1c(NC(=O)CSc2nnnn2C)sc(C)c1-c1ccc(C)cc1 | -6.63* | i | 2.34 | -13.6 | i | i
CN1CCc2c(sc3c2C(=O)NC(c2ccccc2)N3)C1 (stereo not drawn) | i | i | -0.44 | -3.0 | i | i
CCOc1ccc(Br)cc1S(=O)(=O)Nc1ccc(NC(=O)c2ccccc2C)cc1 | -7.38* | i | -0.63 | -11.1 | i | i
COc1ccc(C(=O)Cn2c3ccccc3n3nc(CCC(=O)O)c(=O)nc23)cc1OC | i | i | 0.93 | -7.7 | i | i
Cc1ccc(NC(=O)CCN2CCOCC2)cc1C | i | i | 0.61 | 0.6 | i | i
